From PubChem BioAssay
ABCB1 block: inhibitors of human ABCB1 transporter, ABCG2 counter-screen | inhibition, % at 6.6 µM | hit rate 0.067% among 190,000 | CCRF-Adr cells, JC-1 efflux, flow cytometry | AID 1326; in the data active = inhibition above about 40%;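 note: higher value means more JC-1 retained so stronger ABCB1 efflux block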
L major viab: inhibitors of Leishmania major promastigote growth | Leishmania major promastigotes, resazurin fluorescence viability | inhibition, % at 10 µM | hit rate 9% among 200,000 | AID 1063;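 note: promastigotes grown with compound for 44 hours at 28 °C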
Avidin fluor: avidin bead compound fluorescence profile | Avidin beads, compound fluorescence 488/530 nm, flow cytometry; active compounds read high | AID 1775 | hit rate 0.38% among 220,000 | fluorescence (KMESF) at 10 µM; in the data active = fluorescence above about 47
PKD1 inh: PKD1 (human) kinase inhibition | PKD1 kinase fluorescence polarization assay | AID 797 | inhibition, % (no concentration beside the values) | hit rate 0.056% among 200,000
ABCG2 inh: inhibitors of human ABCG2 transporter, ABCB1 counter-screen. Q9UNQ0. IgMXP3 cells, JC-1 efflux, flow cytometry. inhibition, % at 6.6 µM. hit rate 0.1% among 190,000;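 active = inhibition above 80%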
Target sequence (Q9UNQ0 whole entry, looked up): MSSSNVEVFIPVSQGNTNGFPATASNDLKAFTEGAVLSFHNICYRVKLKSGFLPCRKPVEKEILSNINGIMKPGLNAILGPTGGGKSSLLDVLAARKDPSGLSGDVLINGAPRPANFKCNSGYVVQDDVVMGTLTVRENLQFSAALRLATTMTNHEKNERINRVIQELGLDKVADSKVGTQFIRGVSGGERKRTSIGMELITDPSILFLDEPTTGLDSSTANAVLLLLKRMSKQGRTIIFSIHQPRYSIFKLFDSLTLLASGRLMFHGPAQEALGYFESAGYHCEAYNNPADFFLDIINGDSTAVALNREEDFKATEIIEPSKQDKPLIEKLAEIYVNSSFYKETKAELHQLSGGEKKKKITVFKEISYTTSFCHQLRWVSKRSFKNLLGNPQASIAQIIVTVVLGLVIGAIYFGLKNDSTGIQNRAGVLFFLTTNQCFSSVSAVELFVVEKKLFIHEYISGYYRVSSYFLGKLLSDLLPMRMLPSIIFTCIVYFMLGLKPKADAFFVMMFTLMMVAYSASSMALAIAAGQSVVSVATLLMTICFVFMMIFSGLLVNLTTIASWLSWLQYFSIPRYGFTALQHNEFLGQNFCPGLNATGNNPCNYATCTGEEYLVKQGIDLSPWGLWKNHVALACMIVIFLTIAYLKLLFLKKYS
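Read-out basis: Efflux inhibition in percent versus controls | Test system: ABCG2 IgMXP3 and barcoded ABCB1 CCRF-Adr cell mix | Quantity: 3 million cells/mL in well | Schedule: 10 min at 25 °C | Control set: Nicardipine as high control, DMSO as low control | Reagent: JC-1 as fluorescent efflux pump substrate | Signal: Flow cytometry of retained JC-1 fluorescence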
GSH fluor: GSH bead compound fluorescence profile; GSH beads flow cytometry, compound fluorescence 488/530 nm; active compounds read high; fluorescence (KMESF) at 10 µM; hit rate 0.25% among 190,000; in the data active = fluorescence above about 89;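 note: glutathione beads carrying GST-tagged Bcl family fusion proteins plus one bare bead set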
Hits are given with their value; - = inactive; . = not tested or not shown. The sample as a whole holds a higher share of hits than the screen did. Cut-off read from the data, not from the text of the source, unless noted: active = inhibition above about 50%; inactive = the rest.

SMILES	ABCB1 block	L major viab	Avidin fluor	PKD1 inh	ABCG2 inh	GSH fluor
Cc1cc(C)nc(SC2=CS(=O)(=O)c3ccccc32)n1	-	-	-	-	-	-
Nc1c(C(=O)NCCN2CCOCC2)c2nc3ccccc3nc2n1-c1ccccc1	-	-	-	-	-	-
O=C(COC(=O)c1ccccc1Cl)NC(=O)NCc1ccccc1	-	82.7	-	-	-	-
CN(C)c1ccc(NS(=O)(=O)c2cc(Cl)ccc2Cl)cc1	-	64	-	-	-	-
Cc1cc(N2CCN(S(=O)(=O)c3ccc(Cl)c(Cl)c3)CC2)c2ccccc2n1	-	74	-	-	-	-
COc1ccc(C(=O)c2sc3nc(C)cc(-c4cccs4)c3c2N)cc1	-	73	-	-	-	-
CCOC(=O)c1c(NC(=O)COC(=O)C2CC2C)sc(C)c1C (centres undefined)	-	-	-	-	-	-
COc1ccc2[nH]c(=O)c(CN(C(=O)c3ccccn3)c3ccccc3)cc2c1	-	100	-	-	-	-
Cc1cccc2cc(C(c3nnnn3Cc3ccccc3)N3CCN(c4ccccc4)CC3)c(=O)[nH]c12 (centres undefined)	-	51	-	-	-	-
CCOc1ccc(C(=O)/C=C/c2ccc(OC)c(OC)c2)cc1	-	85.6	-	-	-	-
Cc1cc[n+](C2=C([O-])c3ccccc3C(=O)/C2=N\S(=O)(=O)c2cccs2)cc1C	-	-	-	-	-	-
Cn1c(NC(=O)C2c3ccccc3Oc3ccccc32)cc(=O)n(C)c1=O	-	-	-	-	-	-
COc1ccccc1N1CCN(C(c2cccs2)C(C)NC(=O)c2cccs2)CC1 (centres undefined)	-	-	-	-	-	-
CC12CCC(C(=O)N(c3ccccc3Cl)C1=O)C2(C)C (centres undefined)	-	-	-	-	-	-
CCCCn1c(=N)n(CC(=O)C(C)(C)C)c2ccccc21	-	-	-	-	-	-
Cc1ccc2c(c1)c1c3n2CCCNC3CCC1 (centres undefined)	-	-	-	-	-	-
COC(=O)c1ccsc1-n1cc(C#N)c(=O)n(C)c1=O	-	-	-	-	-	-
COc1ccc(NC(=O)CCCn2cc([N+](=O)[O-])cn2)cc1	-	-	-	-	-	-
COc1cccc(NC(=S)N2CCCC2)c1	-	76	-	-	-	-
CCOC(=O)C1(CCOc2ccccc2)CCN(Cc2ccc(COC)o2)CC1	-	66	-	-	-	-
O=C(NC(=S)NCC1CCCO1)C(c1ccccc1)c1ccccc1 (centres undefined)	-	-	-	-	-	-
Cc1cc(N/N=C/c2ccc([N+](=O)[O-])o2)nc2ccccc12	-	83.4	-	-	-	-
Cc1cc(C(=O)CSc2cccc[n+]2[O-])c(C)n1-c1ccc(Br)cc1	-	95	-	-	-	-
CCCN(CCC)CC(O)Cn1cc(/C=C/C(=O)c2cccs2)c2ccccc21 (centres undefined)	-	64	-	-	-	-
Cn1c(O)c(N=NC(=O)Cn2ccc(C(F)(F)F)n2)c2ccccc21	-	58.1	-	-	-	-
SMILES	ABCB1 block	L major viab	Avidin fluor	PKD1 inh	ABCG2 inh	GSH fluor
COC(=O)[C@@]1(Cc2ccc(F)cc2)[C@H]2c3cc(C(=O)N4CCCC4)n(CCc4ccc(O)c(O)c4)c3C[C@H]2CN1C(=O)c1ccccc1	-	100	-	-	-	-
CC1=NOC(=O)/C1=C\c1ccc(-c2ccccc2Br)o1	-	99	-	-	-	-
Fc1ccc(-c2cc3nc4c(c(N5CCOCC5)n3n2)CCCC4)cc1	-	-	-	-	-	-
Cc1ccc(C(=O)CC2(O)C(=O)N(C)c3ccccc32)s1 (centres undefined)	-	-	-	-	-	-
CC1=NN(c2ccc(Cl)cc2)C(=O)C1	-	-	-	-	-	-
COc1ccc(NCc2nn(CC(=O)c3ccc(Br)cc3)c3[n+]2CCCCC3)cc1	-	-	-	-	-	-
O=C(N/N=C/c1ccccn1)c1cc([N+](=O)[O-])cc([N+](=O)[O-])c1	-	89	-	-	-	-
Cc1ccccc1N(CC(=O)N/N=C/c1ccc(N(C)C)cc1)C(=O)c1ccccc1	-	99	-	-	-	-
O=C(N/N=C/c1cccc([N+](=O)[O-])c1)c1cc(-c2ccccc2)nc2ccccc12	-	-	-	-	-	-
Cc1cc([N+](=O)[O-])nn1CC(=O)Nc1nccs1	-	-	-	-	-	-
Cc1ccc(S(=O)(=O)NCCSc2nnnn2-c2cc(C)ccc2C)cc1	-	100	-	-	-	-
Cc1cc(OCC(O)CN2CCN(CCO)CC2)ccc1C(C)C (centres undefined)	-	89	-	-	-	-
S=c1nc(-c2ccccc2Br)[nH][nH]1	-	-	-	-	-	-
O=C(CC(Nc1ccc(F)cc1)C(=O)O)c1ccccc1 (centres undefined)	-	60.7	-	-	-	-
O=C(NN1C(=O)c2ccccc2C1=O)c1ccc2c(c1)C(=O)N(CC1CCCO1)C2=O (centres undefined)	.	.	52	.	.	.
CN1CCN(/N=C/c2ccc(Cl)c(Cl)c2)CC1	-	97	-	-	-	-
COc1ccc(S(=O)(=O)N(CC(=O)N2CCN(c3ccccc3OC)CC2)c2ccccc2)cc1	-	91	-	-	-	-
CCN(CC)C(=O)c1cc(Cl)ccc1NC(=O)c1ccco1	.	.	-	.	.	.
CCCCc1ccc(NC(=O)COc2ccc(C(=O)Nc3ccccc3OC)cc2)cc1	-	72	-	-	-	-
CCOc1cccc(OCCNC2CCCC2)c1	-	80	-	-	-	-
Cc1[nH]n(-c2ccccc2)c(=O)c1C=Nc1cccc2cccnc12	-	64.4	-	-	-	-
O=C(NC1CC1)C1CCN(C2CCN(C(=O)/C=C/c3ccc(F)cc3)CC2)CC1	-	66	-	-	-	-
CSc1cccc(NC(=O)CSc2nnc(C)s2)c1	-	-	-	-	-	109
O=C(NC1CCCCC1)C(c1cccnc1)N(C(=O)CCl)c1ccc(F)cc1 (centres undefined)	-	77.6	-	-	-	-
CCCCN(CCCC)S(=O)(=O)c1ccc(NC(=O)Cc2cccs2)cc1	-	-	-	-	-	-
CC(=O)N1CCCc2cc(S(=O)(=O)N(C)Cc3ccccc3)ccc21	-	61.0	-	-	-	-
